# In ChEMBL document CHEMBL5724801, “EUbOPEN Chemogenomics Library - Multiplex” (2024):
# “And” between values parts separate entries of the source, which are not always exact repeats. Equal values may be shown once.
# Tested on: HEK-293T
# Test: Multiplex assay against HEK293T
# Assay type: toxicity, cell-based
# Conditions: human
# Method in brief: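 Per cents of healthy-nucleus cells form the tubulin, mitochondrial-mass and membrane-permeability phenotype values. Live cells were stained at seeding with Hoechst33342, BioTracker Green Microtubule Cytoskeleton Dye, MitoTracker Red and Annexin V Alexa Fluor 680. After compound addition they were imaged on a CQ1 microscope at 37°C and 5% CO2, and CellPathfinder machine-learning gating split them into Hoechst high-intensity objects or normal cells, normal cells into healthy, pyknosed or fragmented nuclei, and pyknosed cells into mitotic or apoptotic.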
# [1] = 12 h, 1 µM, compound concentration 1 uM
# [2] = 12 h, 10 µM, compound concentration 10 uM
# [3] = 24 h, 1 µM, compound concentration 1 uM
# [4] = 24 h, 10 µM, compound concentration 10 uM
# [5] = 48 h, 1 µM, compound concentration 1 uM
# [6] = 48 h, 10 µM, compound concentration 10 uM
smiles,measurement,setting,value
Cc1sc2c(c1C)C(c1ccc(Cl)cc1)=N[C@H](CC(=O)OC(C)(C)C)c1nnc(C)n1-2,Population Apoptotic (%),[1],40% and 44%
same,Population Fragmented Nuclei (%),[1],8% and 6%
same,Population Healthy Nuclei (%),[1],80% and 76%
same,Population Hoechst High Intensity Objects (%),[1],8% and 9%
same,Population Membrane Permeable-Phenotype (%),[1],0%
same,Population Mitochondria Different-Phenotype (%),[1],49% and 65%
same,Population Mitotic Cells (%),[1],60% and 55%
same,Population Normal (%),[1],91% and 90%
same,Population Pyknosed Nuclei (%),[1],10% and 17%
same,Population Tubulin-Different-Phenotype (%),[1],32% and 26%
same,Total Cell Count,[1],478 and 333
same,Population Apoptotic (%),[2],41% and 66%
same,Population Fragmented Nuclei (%),[2],7% and 5%
same,Population Healthy Nuclei (%),[2],76% and 72%
same,Population Hoechst High Intensity Objects (%),[2],7% and 10%
same,Population Membrane Permeable-Phenotype (%),[2],0%
same,Population Mitochondria Different-Phenotype (%),[2],74% and 90%
same,Population Mitotic Cells (%),[2],58% and 33%
same,Population Normal (%),[2],92% and 89%
same,Population Pyknosed Nuclei (%),[2],15% and 21%
same,Population Tubulin-Different-Phenotype (%),[2],67% and 70%
same,Total Cell Count,[2],395 and 303
same,Population Apoptotic (%),[3],32%
same,Population Fragmented Nuclei (%),[3],10%
same,Population Healthy Nuclei (%),[3],76% and 82%
same,Population Hoechst High Intensity Objects (%),[3],5% and 6%
same,Population Membrane Permeable-Phenotype (%),[3],0%
same,Population Mitochondria Different-Phenotype (%),[3],29% and 43%
same,Population Mitotic Cells (%),[3],68% and 67%
same,Population Normal (%),[3],94% and 93%
same,Population Pyknosed Nuclei (%),[3],13% and 6%
same,Population Tubulin-Different-Phenotype (%),[3],19% and 11%
same,Total Cell Count,[3],609 and 479
same,Population Apoptotic (%),[4],41% and 49%
same,Population Fragmented Nuclei (%),[4],8% and 3%
same,Population Healthy Nuclei (%),[4],68% and 76%
same,Population Hoechst High Intensity Objects (%),[4],4% and 6%
same,Population Membrane Permeable-Phenotype (%),[4],0% and 1%
same,Population Mitochondria Different-Phenotype (%),[4],64% and 76%
same,Population Mitotic Cells (%),[4],58% and 50%
same,Population Normal (%),[4],95% and 93%
same,Population Pyknosed Nuclei (%),[4],23% and 19%
same,Population Tubulin-Different-Phenotype (%),[4],46% and 47%
same,Total Cell Count,[4],468 and 378
same,Population Apoptotic (%),[5],18% and 30%
same,Population Fragmented Nuclei (%),[5],11% and 14%
same,Population Healthy Nuclei (%),[5],80% and 79%
same,Population Hoechst High Intensity Objects (%),[5],3% and 4%
same,Population Membrane Permeable-Phenotype (%),[5],1% and 0%
same,Population Mitochondria Different-Phenotype (%),[5],16% and 21%
same,Population Mitotic Cells (%),[5],81% and 69%
same,Population Normal (%),[5],96% and 95%
same,Population Pyknosed Nuclei (%),[5],7% and 5%
same,Population Tubulin-Different-Phenotype (%),[5],10% and 12%
same,Total Cell Count,[5],1012 and 685
same,Population Apoptotic (%),[6],31% and 55%
same,Population Fragmented Nuclei (%),[6],9% and 8%
same,Population Healthy Nuclei (%),[6],73% and 76%
same,Population Hoechst High Intensity Objects (%),[6],3% and 5%
same,Population Membrane Permeable-Phenotype (%),[6],0%
same,Population Mitochondria Different-Phenotype (%),[6],47% and 66%
same,Population Mitotic Cells (%),[6],68% and 44%
same,Population Normal (%),[6],96% and 94%
same,Population Pyknosed Nuclei (%),[6],16% and 15%
same,Population Tubulin-Different-Phenotype (%),[6],19% and 28%
same,Total Cell Count,[6],641 and 525
O=C1c2c(Br)c(Br)c(Br)c(Br)c2C(=O)N1c1ncc[nH]1,Population Apoptotic (%),[1],13.1% and 15.91%
same,Population Fragmented Nuclei (%),[1],2.88% and 4.84%
same,Population Healthy Nuclei (%),[1],55.33% and 24.19%
same,Population Hoechst High Intensity Objects (%),[1],0%
same,Population Membrane Permeable-Phenotype (%),[1],0.52% and 0%
same,Population Mitochondria Different-Phenotype (%),[1],30.21% and 20%
same,Population Mitotic Cells (%),[1],86.9% and 84.09%
same,Population Normal (%),[1],100%
same,Population Pyknosed Nuclei (%),[1],41.79% and 70.97%
same,Total Cell Count,[1],347 and 124
same,Population Apoptotic (%),[2],11.88% and 18.7%
same,Population Fragmented Nuclei (%),[2],3.09% and 4.38%
same,Population Hoechst High Intensity Objects (%),[2],0.28% and 0%
same,Population Membrane Permeable-Phenotype (%),[2],0.82% and 0%
same,Population Mitochondria Different-Phenotype (%),[2],30.74% and 20%
same,Population Mitotic Cells (%),[2],88.12% and 81.3%
same,Population Normal (%),[2],99.72% and 100%
same,Population Pyknosed Nuclei (%),[2],28.37% and 76.88%
same,Total Cell Count,[2],357 and 160
same,Population Apoptotic (%),[3],7.29% and 20.59%
same,Population Fragmented Nuclei (%),[3],2.82% and 1.69%
same,Population Healthy Nuclei (%),[3],81.23% and 40.68%
same,Population Hoechst High Intensity Objects (%),[3],0%
same,Population Membrane Permeable-Phenotype (%),[3],0.41% and 0%
same,Population Mitochondria Different-Phenotype (%),[3],13.29% and 6.25%
same,Population Mitotic Cells (%),[3],92.71% and 79.41%
same,Population Normal (%),[3],100%
same,Population Tubulin-Different-Phenotype (%),[3],8.59% and 6.25%
same,Population Apoptotic (%),[4],15.38% and 16.98%
same,Population Fragmented Nuclei (%),[4],2.6% and 2.87%
same,Population Healthy Nuclei (%),[4],81.63% and 36.21%
same,Population Hoechst High Intensity Objects (%),[4],0%
same,Population Membrane Permeable-Phenotype (%),[4],0.42% and 0%
same,Population Mitochondria Different-Phenotype (%),[4],15.71% and 7.94%
same,Population Mitotic Cells (%),[4],84.62% and 83.02%
same,Population Normal (%),[4],100%
same,Population Tubulin-Different-Phenotype (%),[4],7.64% and 3.17%
same,Population Apoptotic (%),[5],5.76% and 12.5%
same,Population Fragmented Nuclei (%),[5],3.26% and 4.05%
same,Population Healthy Nuclei (%),[5],88.03% and 68.21%
same,Population Hoechst High Intensity Objects (%),[5],0% and 2.26%
same,Population Membrane Permeable-Phenotype (%),[5],3.85% and 1.69%
same,Population Mitochondria Different-Phenotype (%),[5],10.61% and 18.64%
same,Population Mitotic Cells (%),[5],94.24% and 87.5%
same,Population Normal (%),[5],100% and 97.74%
same,Population Apoptotic (%),[6],13.95% and 14.89%
same,Population Fragmented Nuclei (%),[6],5.46% and 4.92%
same,Population Healthy Nuclei (%),[6],88.11% and 79.67%
same,Population Hoechst High Intensity Objects (%),[6],0% and 0.97%
same,Population Membrane Permeable-Phenotype (%),[6],6.62% and 4.53%
same,Population Mitochondria Different-Phenotype (%),[6],10.78% and 11.11%
same,Population Mitotic Cells (%),[6],86.05% and 85.11%
same,Population Normal (%),[6],100% and 99.03%
same,Population Pyknosed Nuclei (%),[6],6.43% and 15.41%
CN1CCN2c3ccccc3Cc3ccccc3C2C1.Cl (stereo unspecified) [MIANSERIN HYDROCHLORIDE],Population Apoptotic (%),[1],23% and 46%
same,Population Fragmented Nuclei (%),[1],5% and 7%
same,Population Healthy Nuclei (%),[1],79% and 77%
same,Population Hoechst High Intensity Objects (%),[1],5% and 10%
same,Population Membrane Permeable-Phenotype (%),[1],0%
same,Population Mitochondria Different-Phenotype (%),[1],36% and 63%
same,Population Mitotic Cells (%),[1],76% and 53%
same,Population Normal (%),[1],94% and 89%
same,Population Pyknosed Nuclei (%),[1],14%
same,Population Tubulin-Different-Phenotype (%),[1],21% and 17%
same,Total Cell Count,[1],338 and 376
same,Population Apoptotic (%),[2],34% and 42%
same,Population Fragmented Nuclei (%),[2],5%
same,Population Healthy Nuclei (%),[2],81% and 85%
same,Population Hoechst High Intensity Objects (%),[2],9% and 4%
same,Population Membrane Permeable-Phenotype (%),[2],1% and 0%
same,Population Mitochondria Different-Phenotype (%),[2],45% and 53%
same,Population Mitotic Cells (%),[2],65% and 57%
same,Population Normal (%),[2],90% and 95%
same,Population Pyknosed Nuclei (%),[2],13% and 8%
same,Population Tubulin-Different-Phenotype (%),[2],40% and 28%
same,Total Cell Count,[2],410 and 491
same,Population Apoptotic (%),[3],22% and 26%
same,Population Fragmented Nuclei (%),[3],9% and 10%
same,Population Healthy Nuclei (%),[3],80%
same,Population Hoechst High Intensity Objects (%),[3],1% and 8%
same,Population Membrane Permeable-Phenotype (%),[3],0%
same,Population Mitochondria Different-Phenotype (%),[3],21% and 37%
same,Population Mitotic Cells (%),[3],77% and 73%
same,Population Normal (%),[3],98% and 91%
same,Population Pyknosed Nuclei (%),[3],10% and 9%
same,Population Tubulin-Different-Phenotype (%),[3],14% and 16%
same,Total Cell Count,[3],479 and 486
same,Population Apoptotic (%),[4],24% and 32%
same,Population Fragmented Nuclei (%),[4],8% and 5%
same,Population Healthy Nuclei (%),[4],77% and 84%
same,Population Hoechst High Intensity Objects (%),[4],5% and 3%
same,Population Membrane Permeable-Phenotype (%),[4],0%
same,Population Mitochondria Different-Phenotype (%),[4],31% and 36%
same,Population Mitotic Cells (%),[4],75% and 67%
same,Population Normal (%),[4],94% and 96%
same,Population Pyknosed Nuclei (%),[4],14% and 10%
same,Population Tubulin-Different-Phenotype (%),[4],34% and 21%
same,Total Cell Count,[4],486 and 612
same,Population Apoptotic (%),[5],13% and 37%
same,Population Fragmented Nuclei (%),[5],15% and 16%
same,Population Healthy Nuclei (%),[5],77% and 78%
same,Population Hoechst High Intensity Objects (%),[5],1% and 3%
same,Population Membrane Permeable-Phenotype (%),[5],1% and 0%
same,Population Mitochondria Different-Phenotype (%),[5],15% and 18%
same,Population Mitotic Cells (%),[5],86% and 62%
same,Population Normal (%),[5],98% and 96%
same,Population Pyknosed Nuclei (%),[5],6% and 4%
same,Population Tubulin-Different-Phenotype (%),[5],9%
same,Total Cell Count,[5],812 and 761
same,Population Apoptotic (%),[6],24% and 35%
same,Population Fragmented Nuclei (%),[6],14%
same,Population Healthy Nuclei (%),[6],76% and 79%
same,Population Hoechst High Intensity Objects (%),[6],2% and 1%
same,Population Membrane Permeable-Phenotype (%),[6],0% and 1%
same,Population Mitochondria Different-Phenotype (%),[6],18% and 14%
same,Population Mitotic Cells (%),[6],75% and 64%
same,Population Normal (%),[6],97% and 98%
same,Population Pyknosed Nuclei (%),[6],8% and 6%
same,Population Tubulin-Different-Phenotype (%),[6],17% and 11%
same,Total Cell Count,[6],702 and 860
